Compound activity (PubChem BioAssay)
Most compounds without a hit are left out; they make up all but 3.7% or so of the library.
KCNK9 inh – KCNK9 potassium channel inhibitors, primary screen, HEK293 cells, thallium flux | FluxOR thallium flux fluorescence; active compounds read low | AID 488922, 2010 | Potassium channel subfamily K member 9 (Homo sapiens), Q9NPC2 | actives 1.2% (n = 310,000) | B-score at 10 µM;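 active = ratio B-score over 3 SD below the library mean, with starting fluorescence within 5 SD of its mean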;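 also: negative B-score means less thallium flux so channel inhibition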
Kir21 block – inhibitors of mouse Kir2.1 inward-rectifier potassium channel; Inward rectifier potassium channel 2 (Mus musculus), P35561; HEK293-Kir2.1, FluxOR thallium flux fluorescence; active compounds read low; B-score at 10 µM; actives 0.85% (n = 310,000); AID 1672, 2009;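 active = fluorescence ratio B-score at or below minus 3 SD of library scores, with starting-brightness B-score within 2 SD, cut at about -4.2 in these data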;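 also: channel flux triggered by added potassium and thallium sulfate stimulus; B-score of peak minus minimum fluorescence over baseline after thallium stimulus; more negative B-score means stronger Kir2.1 block with less thallium influx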
Target sequence (P35561 whole entry, looked up): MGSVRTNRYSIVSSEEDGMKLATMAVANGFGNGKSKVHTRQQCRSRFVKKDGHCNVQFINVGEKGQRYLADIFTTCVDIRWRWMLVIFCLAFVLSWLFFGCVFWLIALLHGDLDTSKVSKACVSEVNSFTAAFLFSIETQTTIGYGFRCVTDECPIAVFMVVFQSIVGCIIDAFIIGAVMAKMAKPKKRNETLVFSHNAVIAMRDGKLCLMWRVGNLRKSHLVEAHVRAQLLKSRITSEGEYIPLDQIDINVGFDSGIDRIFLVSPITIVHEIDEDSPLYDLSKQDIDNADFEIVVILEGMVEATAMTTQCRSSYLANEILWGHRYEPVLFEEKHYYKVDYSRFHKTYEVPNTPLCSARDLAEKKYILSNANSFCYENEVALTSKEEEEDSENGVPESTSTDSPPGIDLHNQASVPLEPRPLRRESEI
KCNK3 inh – human KCNK3 channel inhibitors, primary screen, CHO cells, FluxOR thallium flux, B-score. Potassium channel subfamily K member 3 (Homo sapiens), O14649. FluxOR fluorescence; active compounds read low. B-score at 10 µM. actives 0.84% (n = 340,000). AID 602410, 2012;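 active = B-score under library mean minus 4 SD, starting fluorescence ratio at most library mean plus 5 SD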;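 also: more negative B-score means stronger inhibition of thallium flux through KCNK3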
hERG rescue – hERG rescue from dofetilide block, primary screen, cell-based, CHO-hERG, FluxOR thallium flux, dofetilide IC70; AID 1511, 2009; actives 0.51% (n = 310,000); Voltage-gated inwardly rectifying potassium channel KCNH2 (Homo sapiens), Q12809; dofetilide IC70 present; activation (rescue from dofetilide block), less the hit threshold, % at 10 µM;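 active = activation above the mean of controls blocked by dofetilide plus 5 SD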;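 also: thallium influx through hERG after potassium depolarization seen as dye fluorescence rise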
KCNQ1 block – inhibitors of human KCNQ1 channel, primary screen, cell-based, thallium flux, high-throughput | CHO-K1 KCNQ1, FluxOR thallium flux fluorescence; active compounds read high | actives 1.3% (n = 310,000) | B-score at 10 µM;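 active = compounds whose thallium flux B-score, printed positive for inhibition, exceeds three library SD while starting fluorescence stays within three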;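 also: channel opened by potassium depolarization with thallium stimulus after 20 min compound exposure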
KCNQ1 act – potentiators or activators of KCNQ1 channel, primary screen, cell-based, thallium flux, high-throughput; Potassium voltage-gated channel subfamily KQT member 1 (Homo sapiens), P51787; CHO-K1 KCNQ1, thallium flux FluxOR fluorescence; active compounds read high; B-score at 10 µM; actives 0.35% (n = 310,000); AID 2648, 2010;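 active = fluorescence ratio B-score, a plate-corrected score, at least three library SD, with initial intensity B-score within 5 SD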
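System: CHO-K1 cells stably expressing KCNQ1 / Medium: assay buffer for compound exposure, DMSO matched across wells / Reagent: thallium- and potassium-containing depolarizing buffer / Compound: one concentration, matched DMSO / Incubation: 20 min compound pretreatment at room temperature / Measured by: kinetic FluxOR fluorescence, 10 s baseline plus 110 s post-stimulus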
KCNK3 confirm – retest of human KCNK3 channel inhibitors, confirmation, CHO cells, FluxOR thallium flux, triplicate; shares compounds with KCNK3 inh; FluxOR fluorescence; 0% buffer, 100% carvedilol maximal block; ratio percent of control, % at 10 µM; actives 99% (n = 2,400);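 active = ratio percent of control, averaged over triplicates, above buffer control mean plus 5 SD, cut at about 64% in these data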;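 also: ratio is the fluorescence rise from min to max over baseline after thallium stimulus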
KCNK3 noninduced – thallium flux inhibition in non-induced cells, primary screen, counter-screen for KCNK3 inhibitor project, cell-based, non-induced KCNK3 line, FluxOR thallium, triplicate. shares compounds with KCNK3 inh. non-induced KCNK3 parental cells; active compounds read low. thallium flux ratio (lower = more inhibition) at 10 µM. actives 40% (n = 2,400). AID 651747, 2012;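 active = thallium flux ratio, averaged over three wells, more than 5 SD below the buffer control mean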;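 also: host cells are CHO cells without KCNK3 induction; ratio is peak minus trough fluorescence over baseline then normalized to buffer controls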
Numbers without * were called inactive; i = inactive; . = not tested or not shown.

SMILES	KCNK9 inh	Kir21 block	KCNK3 inh	hERG rescue	KCNQ1 block	KCNQ1 act	KCNK3 confirm	KCNK3 noninduced
COC(=O)C1SCCN1S(=O)(=O)c1ccc(Cl)cc1 (stereo not given)	i	0.86	i	-8	i	i	.	.
Cc1ccc(NC(=O)c2cccc3c2-c2ccccc2C3=O)cc1C	i	-1.7	-9.3*	-11	i	i	108*	i
C#CCNC(=O)/C=C/c1ccc(OC)cc1	i	0.05	i	-5	i	i	.	.
Cc1ccc(CN2CCN(/N=C/c3ccc(Cl)c([N+](=O)[O-])c3)CC2)cc1	i	2.6	-8.7*	-1	i	i	121*	i
N#CCCN1CCN(C2=NC(=O)/C(=C\c3cccs3)S2)CC1	i	0.16	i	2	i	i	.	.
O=C(CSc1nc2ccccc2c(=O)n1-c1ccccc1)N/N=C/C=C/c1ccccc1[N+](=O)[O-]	i	-0.25	-9.1*	-16	i	i	100*	i
Cc1ccc(NC(=S)N(CCN2CCOCC2)Cc2cc3cc4c(cc3[nH]c2=O)OCO4)cc1	i	0.02	-11*	-12	i	i	92*	i
CN1CCCN(S(=O)(=O)c2cccc(C#N)c2)CC1	i	-0.68	i	-4	i	i	.	.
COc1ccc(Sc2ccc(NC(=O)c3ccccc3Cl)cc2C#N)cc1	i	0.41	-12*	-7	i	i	106*	0.15*
CN(C)CCCNC(NC(=O)c1cccs1)C(Cl)(Cl)Cl (stereo not given)	i	0.02	i	-8	i	i	.	.
CCc1ccc(N2CC(C(=O)N/N=C/c3cc([N+](=O)[O-])ccc3O)CC2=O)cc1 (stereo not given)	i	0.72	-9.1*	-11	i	i	91*	i
C=C(C)CSc1nc(N)cc(=O)[nH]1	i	-0.07	-21*	-1	i	i	67*	i
COc1cc(C(=O)N[C@H](C(=O)OCC(=O)NC2CCCCCC2)C(C)C)cc(OC)c1OC	.	.	i	.	.	.	.	.
CN(c1ccc(OCC(=O)OCC(=O)Nc2ccc(F)cc2)cc1)S(=O)(=O)c1ccc(Cl)cc1	i	-0.06	i	-3	i	i	.	.
COc1cccc(CN(C)C(=O)c2cc(COc3ccc4ncccc4c3)on2)c1	i	-1.9	-9.8*	-19	i	i	120*	i
O=C(NCCc1cn2ccccc2n1)c1cc(COc2ccc3ncccc3c2)on1	i	-0.86	-14*	-27	i	i	130*	i
COc1ccc(COC(=O)CCc2cc(OC)c(OC)c(OC)c2)cc1F	.	.	i	.	.	.	.	.
Cc1ccc2nc(-c3ccccc3)cc(C(=O)N(C)CC(=O)Nc3ccccc3Br)c2c1	i	-0.31	-14*	-19	i	i	110*	i
COc1cccc(NC(=O)CN(C)C(=O)c2cc(-c3ccccc3)nc3ccccc23)c1	i	0.02	i	-14	i	i	.	.
O=C(Nc1cccc(-c2nc3cccnc3s2)c1)c1ccco1	i	-0.67	i	-14	i	i	.	.
